Results from ChEMBL document CHEMBL1132994, “Synthesis and anticonvulsant and neurotoxic properties of substituted N-phenyl derivatives of the phthalimide pharmacophore” (J Med Chem, 2000).
Activity calls are given as the source filed them. The calls are words filed in the database; no cut-off is given here.

Legend:
Mus musculus [1] = assay: Anticonvulsant activity in mice through seizures induced by maximal electroshock (MES) tests after ip administration at a concentration of 300 mg/kg after 4 hours; Inactive; format: functional, organism-based; set-up: dose 300 mg/kg
Mus musculus [2] = assay: Anticonvulsant activity in mice through seizures induced by maximal electroshock (MES) tests after ip administration at a concentration of 100 mg/kg after 30 min; Active; format: functional, organism-based; set-up: dose 100 mg/kg
Mus musculus [3] = assay: Neurotoxicity determined by rotarod test after intraperitoneal administration at a concentration of 300 mg/kg after 4 hours; Inactive; format: functional, organism-based; set-up: dose 300 mg/kg
Mus musculus [4] = assay: Neurotoxicity by rotarod test after intraperitoneal administration at a concentration of 300 mg/kg after 30 minutes; Inactive; format: functional, organism-based; set-up: dose 300 mg/kg
Mus musculus [5] = assay: Anticonvulsant activity in mice through seizures induced by subcutaneous pentylenetetrazole (scPTZ) tests after ip administration at a concentration of 300 mg/kg after 4 hours; Inactive; format: functional, organism-based; set-up: dose 300 mg/kg
Mus musculus [6] = assay: Anticonvulsant activity in mice through seizures induced by sc pentylenetetrazole (intraperitoneal administration at a concentration of 300 mg/kg after 30 min; Inactive; format: functional, organism-based; set-up: dose 300 mg/kg
Mus musculus [7] = assay: Anticonvulsant activity in mice through seizures induced by sc pentylenetetrazole (intraperitoneal administration at a concentration of 300 mg/kg after 4 hours; Inactive; format: functional, organism-based; set-up: dose 300 mg/kg
Mus musculus [8] = assay: Neurotoxicity by rotarod test after intraperitoneal administration at a concentration of 300 mg/kg after 4 hours; Active; format: functional, organism-based; set-up: dose 300 mg/kg
Mus musculus [9] = assay: Anticonvulsant activity in mice through seizures induced by subcutaneous pentylenetetrazole (scPTZ) tests after ip administration at a concentration of 300 mg/kg after 30 min; Inactive; format: functional, organism-based; set-up: dose 300 mg/kg
Mus musculus [10] = assay: Neurotoxicity by rotarod test after intraperitoneal administration at a concentration of 300 mg/kg after 30 minutes; Active; format: functional, organism-based; set-up: dose 300 mg/kg
Mus musculus [11] = assay: Anticonvulsant activity in mice through seizures induced by maximal electroshock (MES) tests after ip administration at a concentration of 300 mg/kg after 4 hours; Active; format: functional, organism-based; set-up: dose 300 mg/kg
Rattus norvegicus [12] = assay: Anticonvulsant activity was measured in rats through seizures induced by maximal electroshock (MES) tests by oral administration of drug after 15 minutes; No activity; format: functional, organism-based
Outline: (§1)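 Rats given a single oral dose of 30 or 50 mg/kg, depending on compound; MES protection scored at 15, 30, 60, 120 and 240 min. Activity graded by fraction of animals protected (0-25%, 25-50%, 50-75%, 75-100%); neurotoxicity monitored at the same time points.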

Rattus norvegicus [13] = assay: Anticonvulsant activity was measured in rats through seizures induced by maximal electroshock (MES) tests by oral administration of drug after 1 hour.; format: functional; outline: as §1
Rattus norvegicus [14] = assay: Anticonvulsant activity was measured in rats through seizures induced by maximal electroshock (MES) tests by oral administration of drug after 4 hours.; format: functional; outline: as §1
Rattus norvegicus [15] = assay: Toxicity screening in rats dosed orally with the compound; No toxicity; format: organism-based; settings: in vivo, po
Rattus norvegicus [16] = assay: Effective dose required to assure anticonvulsant protection in 50% of rats dosed orally by scPTZ test.; format: functional; settings: po
Outline: (§2)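 Rats dosed orally; ED50 is the dose giving anticonvulsant protection in 50% of animals in the MES or scPtz test. TD50 is the minimal neurotoxic dose in 50% of animals. Time to peak effect was also determined.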

Rattus norvegicus [17] = assay: Effective dose required to assure anticonvulsant protection in 50% of rats dosed orally by MES test.; format: functional; settings: po; outline: as §2
[18] = dose eliciting minimal neurological toxicity in 50% of animals.; format: organism-based; settings: rat, in vivo
Rattus norvegicus [19] = assay: Anticonvulsant activity was measured in rats through seizures induced by maximal electroshock (MES) tests by oral administration of drug after 2 hours.; format: functional; outline: as §1
Mus musculus [20] = assay: Anticonvulsant activity in mice through seizures induced by maximal electroshock (MES) tests after intraperitoneal administration at a concentration of 300 mg/kg after 4 hours; Inactive; format: functional, organism-based; set-up: dose 300 mg/kg
Mus musculus [21] = assay: Anticonvulsant activity in mice through seizures induced by maximal electroshock (MES) tests after ip administration at a concentration of 100 mg/kg after 30 min; Inactive; format: functional, organism-based; set-up: dose 100 mg/kg
Mus musculus [22] = assay: Neurotoxicity by rotarod test after intraperitoneal administration at a concentration of 300 mg/kg after 30 minutes.; active; format: functional, organism-based; set-up: dose 300 mg/kg
Mus musculus [23] = assay: Neurotoxicity by rotarod test after intraperitoneal administration at a concentration of 300 mg/kg after 4 hours.; Inactive; format: functional, organism-based; set-up: dose 300 mg/kg
Rattus norvegicus [24] = assay: Anticonvulsant activity was measured in rats through seizures induced by maximal electroshock (MES) tests by oral administration of drug after 30 minutes.; format: functional; outline: as §1
Rattus norvegicus [25] = assay: Anticonvulsant activity was measured in rats through seizures induced by maximal electroshock (MES) tests by oral administration of drug after 15 minutes.; format: functional; outline: as §1
Mus musculus [26] = assay: Anticonvulsant activity in mice through seizures induced by maximal electroshock (MES) tests after ip administration at a concentration of 100 mg/kg after 30 min; active; format: functional, organism-based; set-up: dose 100 mg/kg
Mus musculus [27] = assay: Anticonvulsant activity in mice through seizures induced by sc pentylenetetrazole (intraperitoneal administration at a concentration of 300 mg/kg after 4 hours; active; format: functional, organism-based; set-up: dose 300 mg/kg
Mus musculus [28] = assay: Anticonvulsant activity in mice through seizures induced by subcutaneous pentylenetetrazole (scPTZ) tests after ip administration at a concentration of 300 mg/kg after 30 min; active; format: functional, organism-based; set-up: dose 300 mg/kg
Mus musculus [29] = assay: Anticonvulsant activity in mice through seizures induced by maximal electroshock (MES) tests after ipb administration at a concentration of 300 mg/kg after 4 hours.; Inactive; format: functional, organism-based; set-up: dose 300 mg/kg
Mus musculus [30] = assay: Anticonvulsant activity in mice through seizures induced by maximal electroshock (MES) tests after ip administration at a concentration of 300 mg/kg after 4 hour; Active; format: functional, organism-based; set-up: dose 300 mg/kg
Mus musculus [31] = assay: Anticonvulsant activity in mice through seizures induced by scpentylenetetrazol (intraperitoneal administration at a concentration of 300 mg/kg after 4 hours; Inactive; format: functional, organism-based; set-up: dose 300 mg/kg
Mus musculus [32] = assay: Neurotoxicity by rotarod test after intraperitoneal administration at a concentration of 300 mg/kg after 30 minutes; active; format: functional, organism-based; set-up: dose 300 mg/kg
Mus musculus [33] = assay: Anticonvulsant activity in mice through seizures induced by subcutaneous pentylenetetrazole (scPTZ) tests after ip administration at a concentration of 300 mg/kg after 30 min; Active; format: functional, organism-based; set-up: dose 300 mg/kg
Mus musculus [34] = assay: Anticonvulsant activity in mice through seizures induced by subcutaneous pentylenetetrazole (scPTZ) tests after ip administration at a concentration of 300 mg/kg after 4 hours; Active; format: functional, organism-based; set-up: dose 300 mg/kg

Row | SMILES | Activity (Mus musculus [1]) | Activity (Mus musculus [3]) | Activity (Mus musculus [4]) | Activity (Mus musculus [6]) | Activity (Mus musculus [7]) | Activity (Mus musculus [9]) | Activity (Mus musculus [21]) | also measured
1 | Cc1ccc(N)cc1N1C(=O)c2ccccc2C1=O | inactive | inactive | inactive | inactive | – | – | – | Activity (Mus musculus [2]): Active; Activity (Mus musculus [5]): inactive
2 | Cc1cc(N)ccc1N1C(=O)c2ccccc2C1=O | – | – | – | – | inactive | inactive | – | Activity (Mus musculus [2]): Active; Activity (Mus musculus [8]): Active; Activity (Mus musculus [10]): Active; Activity (Mus musculus [11]): Active
3 | Cc1cccc(N)c1N1C(=O)c2ccccc2C1=O | – | inactive | – | – | – | inactive | – | Activity in animals (Rattus norvegicus [12]): No activity; Activity in animals (Rattus norvegicus [13]): 75%; Activity in animals (Rattus norvegicus [14]): 25%; Toxicity (Rattus norvegicus [15]): No toxicity; Activity (Mus musculus [2]): Active; ED50 (Rattus norvegicus [16]): > 250 mg/kg; ED50 (Rattus norvegicus [17]): 28.3 mg/kg; TD50 [18]: > 500 mg/kg; Activity (Mus musculus [10]): Active; Activity (Mus musculus [5]): inactive; Activity in animals (Rattus norvegicus [19]): 25%; Activity (Mus musculus [11]): Active
4 | COc1ccc(N2C(=O)c3ccccc3C2=O)c(OC)c1 | – | inactive | inactive | inactive | inactive | – | inactive | Activity (Mus musculus [20]): inactive
5 | Cc1c(N2C(=O)c3ccccc3C2=O)cccc1[N+](=O)[O-] | inactive | inactive | inactive | inactive | inactive | – | inactive | –
6 | COC(=O)c1ccccc1N1C(=O)c2ccccc2C1=O | inactive | – | – | inactive | inactive | – | – | Activity (Mus musculus [22]): Active; Activity (Mus musculus [23]): inactive
7 | Cc1c(N)cccc1N1C(=O)c2ccccc2C1=O | – | inactive | inactive | – | inactive | inactive | – | Activity in animals (Rattus norvegicus [13]): 100%; Activity in animals (Rattus norvegicus [14]): 100%; Toxicity (Rattus norvegicus [15]): No toxicity; Activity (Mus musculus [2]): Active; Activity in animals (Rattus norvegicus [24]): 100%; ED50 (Rattus norvegicus [16]): > 200 mg/kg; ED50 (Rattus norvegicus [17]): 8 mg/kg; TD50 [18]: > 400 mg/kg; Activity in animals (Rattus norvegicus [25]): 100%; Activity in animals (Rattus norvegicus [19]): 100%; Activity (Mus musculus [11]): Active
8 | O=C1c2ccccc2C(=O)N1c1ccc([N+](=O)[O-])cc1 | inactive | inactive | inactive | inactive | inactive | – | inactive | –
9 | COc1ccc(N2C(=O)c3ccccc3C2=O)c(C)c1 | inactive | inactive | inactive | – | – | – | – | Activity (Mus musculus [26]): Active; Activity (Mus musculus [27]): Active; Activity (Mus musculus [28]): Active
10 | Cc1c(N)cccc1N1C(=O)CCC1=O | inactive | inactive | inactive | inactive | inactive | – | – | Activity (Mus musculus [26]): Active
11 | O=C1c2ccccc2C(=O)N1c1ccc([N+](=O)[O-])cc1Cl | – | inactive | inactive | – | inactive | inactive | inactive | Activity (Mus musculus [29]): inactive
12 | Cc1cccc([N+](=O)[O-])c1N1C(=O)c2ccccc2C1=O | – | inactive | inactive | inactive | – | – | inactive | Activity (Mus musculus [30]): Active; Activity (Mus musculus [5]): inactive
13 | Cc1cccc(C)c1N1C(=O)c2ccccc2C1=O | inactive | inactive | inactive | inactive | – | – | – | Activity (Mus musculus [31]): inactive; Activity in animals (Rattus norvegicus [14]): 50%; Activity (Mus musculus [26]): Active; Toxicity (Rattus norvegicus [15]): No toxicity; Activity in animals (Rattus norvegicus [24]): 50%; Activity in animals (Rattus norvegicus [25]): 50%; Activity in animals (Rattus norvegicus [19]): 25%
14 | Cc1cccnc1N1C(=O)c2ccccc2C1=O | inactive | inactive | – | – | inactive | – | – | Activity in animals (Rattus norvegicus [13]): 50%; Activity (Mus musculus [26]): Active; Toxicity (Rattus norvegicus [15]): No toxicity; Activity in animals (Rattus norvegicus [24]): 50%; Activity (Mus musculus [28]): Active; Activity in animals (Rattus norvegicus [25]): 25%; Activity (Mus musculus [32]): Active; Activity in animals (Rattus norvegicus [19]): 50%
15 | Cc1c(C(=O)O)cccc1N1C(=O)c2ccccc2C1=O | inactive | inactive | inactive | – | – | inactive | inactive | Activity (Mus musculus [5]): inactive
16 | Cc1cc([N+](=O)[O-])ccc1N1C(=O)c2ccccc2C1=O | – | inactive | inactive | – | inactive | inactive | inactive | Activity (Mus musculus [11]): Active
17 | Cc1ccc([N+](=O)[O-])cc1N1C(=O)c2ccccc2C1=O | – | – | – | – | – | – | – | Activity (Mus musculus [33]): Active; Activity (Mus musculus [34]): Active; Activity (Mus musculus [2]): Active; Activity (Mus musculus [8]): Active; Activity (Mus musculus [10]): Active; Activity (Mus musculus [11]): Active
